Assay outcomes: PubChem, several laboratories
An excerpt weighted towards active compounds, which were near 3.8% of everything screened.
MPTP block: mitochondrial permeability transition pore inhibitors, primary screen, biochemical, isolated mouse mitochondria, absorbance; 360,000 compounds, 1.4% hits; Ca2+ swelling absorbance, 30 min; inhibition, % at 10 µM;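 active = inhibition of 50% or more, scaled per plate between neutral and stimulator controls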
OX1R antag-1: OX1R (HCRTR1) antagonists, primary screen, fluorescence, CHO/OX1R cells, Fluo-8 calcium, orexin A | 330,000 compounds, 0.43% hits | Orexin/Hypocretin receptor type 1 (Homo sapiens), O43613 | Fluo-8 calcium fluorescence | inhibition, % at 5 µM;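 active = inhibition above its plate's threshold, mean inhibition of all tested compounds on the plate plus 3 SD, cut at about 37% in these data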
GPR7 antagonist: GPR7 receptor antagonists, primary screen, cell-based, fluorescence, single concentration | Neuropeptides B/W receptor type 1 (Homo sapiens), P48145 | GPR7-expressing cells, fluorescence antagonist assay | inhibition, % at 4.4 µM | 290,000 compounds, 1.1% hits; in the data active = inhibition above about 16%, passing the limit was not always enough;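 note: cells stimulated with the agonist NPW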
Target sequence (P48145 whole entry, looked up): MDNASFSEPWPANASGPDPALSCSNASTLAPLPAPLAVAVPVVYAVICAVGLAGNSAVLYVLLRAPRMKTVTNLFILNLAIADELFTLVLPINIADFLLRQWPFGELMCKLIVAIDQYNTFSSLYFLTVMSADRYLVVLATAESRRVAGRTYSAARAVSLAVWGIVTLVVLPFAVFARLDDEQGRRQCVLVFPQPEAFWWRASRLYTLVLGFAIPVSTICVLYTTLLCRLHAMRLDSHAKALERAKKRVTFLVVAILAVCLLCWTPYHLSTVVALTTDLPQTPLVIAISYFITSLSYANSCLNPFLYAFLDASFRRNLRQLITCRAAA
OX1R antag-2: antagonists of human orexin 1 receptor (OX1R); Orexin/Hypocretin receptor type 1 (Homo sapiens), O43613; 330,000 compounds, 1.8% hits; inhibition, % at 6.6 µM; OX1R-expressing cells, FRET antagonist read-out; in the data active = inhibition mostly above about 38%, no sharp cut-off; inactive = mostly below about 40%
CHO parental Ca: ATP-evoked calcium signal inhibitors, parental CHO, primary screen, counter-screen for OX1R antagonist project, cell-based, fluorescence, Fluo-8 calcium dye; 330,000 compounds, 0.63% hits; AID 463079, 2010; inhibition, % at 5.6 µM; parental CHO-K1, ATP-induced calcium, Fluo-8 fluorescence;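 active = inhibition above that plate's mean sample inhibition plus 3 SD, cut at about 26% in these data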
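Measured by: calcium-sensitive Fluo-8 fluorescence / Test system: CHO parental line / Controls: ATP-challenged DMSO wells low, unchallenged DMSO wells high / Measure: % inhibition / Compound: single nominal dose of 5.6 µM per compound / Replicates: single well per compound, no replicates / Reagent: ATP as calcium-mobilizing challenge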
MPTP counter: fluorescence retest of MPTP screen hits in isolated mitochondria, single concentration. membrane potential, Rhodamine 123 fluorescence. 5,000 compounds, 78% hits. shares compounds with MPTP block. inhibition, % at 10 µM; in the data active = inhibition above about 22%
MPTP abs DR: mitochondrial permeability transition pore inhibitors, dose response, biochemical, absorbance, uHTS hits; IC50, µM; AID 651561, 2012; 780 compounds, 58% hits; shares compounds with MPTP block; isolated mitochondria swelling; in the data active = IC50 below about 20 µM
MPTP cs DR: fluorescent counter-screen in isolated mitochondria, dose response, counter-screen for MPTP inhibitor project, biochemical, fluorescence, uHTS hits; shares compounds with MPTP block; isolated mitochondria counterscreen, fluorescence read-out; IC50, µM; 780 compounds, 49% hits; in the data active = IC50 below about 80 µM
Of the large screens only hits and unclear results are named; the others gave an inactive call (follow-up assays come after a bar, where shown); ! = a repeat was not active.

CCOc1ccccc1N=C1SCCCN1C	none
Fc1ccccc1CNC1CN2CCC1CC2 (stereo not given)	none
O=[N+]([O-])c1ccc(N2CCCC(C(F)(F)F)C2)c2ccncc12 (stereo not given)	MPTP block 77 | MPTP counter 90
Nc1c2c(nc3sc4c(c13)CCCCC4)CCCC2	MPTP block 88 | MPTP counter 80
Oc1ccc(Cl)c(Cl)c1	none (no result: GPR7 antagonist)
O=C1c2cccc(N3CCNCC3)c2C2CCCCN12 (stereo not given)	none (no result: OX1R antag-1, GPR7 antagonist, OX1R antag-2, CHO parental Ca)
Cn1nc(-c2ccc(OCC(=O)N3CCN(Cc4ccccc4)CC3)cc2)c2ccccc2c1=O	MPTP block 72, CHO parental Ca 36! | MPTP counter 43
CCN(CCNc1ccc([N+](=O)[O-])c2cccnc12)S(=O)(=O)c1ccccc1	none
Clc1cccc(N2CCNCC2)c1Cl	none
Cc1[nH]n(-c2ccccc2)c(=O)c1C(c1ccc([N+](=O)[O-])cc1)c1c(C)[nH]n(-c2ccccc2)c1=O	MPTP block 96 | MPTP counter 76
CN(C)CCOc1ccc(/C(=C(/CCCl)c2ccccc2)c2ccccc2)cc1	MPTP block 106 (no result: GPR7 antagonist) | MPTP counter inactive | MPTP abs DR 6.7 | MPTP cs DR 41
O=C(NCCCn1ccnc1)C(Cl)(Cl)Cl	none
CO[C@H]1CC=C2CCN3CCC4=C(CC(=O)OC4)[C@]23C1	none (no result: GPR7 antagonist)
CCc1ccc(CN2CCN(Cc3ccc(SC)cc3)CC2)cc1	MPTP block 56 | MPTP counter inactive | MPTP abs DR inactive | MPTP cs DR 45
COc1ccc2c(c1)C13CCN(C)C(C2)C1CCC1(C3)OCCO1 (stereo not given)	none (no result: OX1R antag-1, GPR7 antagonist, OX1R antag-2, CHO parental Ca)
Cc1c(NS(=O)(=O)c2ccccc2)ccc([N+](=O)[O-])c1Cl	MPTP block 98 (no result: OX1R antag-1, GPR7 antagonist, OX1R antag-2, CHO parental Ca) | MPTP counter 90
CC[C@H](OC(C)=O)C(C[C@H](C)N(C)C)(c1ccccc1)c1ccccc1	none (no result: GPR7 antagonist)
COc1ccc2[nH]cc(CCN(C)C)c2c1	none
CC(Cc1ccccc1Sc1ccccc1O)N(C)C (stereo not given)	none
CCOc1cccc(=NC2CCCCC2)c2c(C)n(C)c(C)c12	MPTP block 62 | MPTP counter 71
Cc1ccc(-c2cc(-c3ccc(C)cc3)[n+](-c3ccc(C(=O)[O-])cc3)c(-c3ccc(C)cc3)c2)cc1	none (no result: GPR7 antagonist)
c1ccc2c(CNC3CCCCCC3)c[nH]c2c1	MPTP block 71 | MPTP counter inactive | MPTP abs DR 8.7 | MPTP cs DR 73
CN(C)C(=O)Oc1ccc(C(=O)c2ccccc2)cc1	none
CCN1C(=O)C(=Cc2ccc(C)s2)C(=O)N(CC)C1=S	MPTP block 73 | MPTP counter inactive
COC(=O)C1=Nc2ccccc2/C1=C\c1c(O)n(-c2cc(OC)ccc2OC)c(=O)[nH]c1=O	MPTP block 58 | MPTP counter inactive | MPTP abs DR inactive | MPTP cs DR inactive
CCCCn1c(NC(=O)c2ccc(Br)o2)c(C(=O)OCC)c2nc3ccccc3nc21	none
CN(C)C(CNC(=O)Cc1c(Cl)cccc1Cl)c1ccccc1 (stereo not given)	none
Cn1cccc1CN1CCN(C(=O)COc2ccccc2)CC1	none
CN1CCC(N(C)c2nc(-c3ccc([N+](=O)[O-])cc3)nc3ccccc23)CC1	MPTP block 102 (no result: OX1R antag-1, OX1R antag-2, CHO parental Ca) | MPTP counter inactive
Clc1ccc2c(c1)C(c1ccccc1Cl)=NCc1nnc(N3CCN(CCOc4ccccc4)CC3)n1-2	none
CNC(=S)N1CC2CC(C1)c1cccc(=O)n1C2 (stereo not given)	none
CCC1(C)CN(S(=O)(=O)OCC(Cl)(Cl)Cl)C(=O)N1 (stereo not given)	none
CCCCCSc1cc(OC)c(CCN(C)C)cc1OC	MPTP block 84 | MPTP counter inactive | MPTP abs DR 6.3 | MPTP cs DR inactive
CC(=O)c1cn(CCCOc2ccccc2)c2ccccc12	MPTP block 82 | MPTP counter 56
CCCCn1c(NS(=O)(=O)c2ccccc2)c(C(=O)OCC)c2nc3ccccc3nc21	MPTP block 59 | MPTP counter 50
CCC(=NCc1ccc2c(c1)OCO2)c1c(O)n(C2CCCCC2)c(=O)[nH]c1=O	MPTP block 78, CHO parental Ca 26 | MPTP counter 68
CCCCN1C(=O)/C(=C\c2ccco2)C(=O)N(CCc2ccccc2)C1=O	MPTP block 68 | MPTP counter inactive
O=C1NC(=S)SC1=Cc1ccc(N(CCCl)CCCl)cc1	MPTP block 53 (no result: OX1R antag-1, GPR7 antagonist, OX1R antag-2, CHO parental Ca) | MPTP counter 67
CCOP(=O)(OCC)c1cc(C)c(O)c(C(C)(C)C)c1	none
CN(C)CCOC(=O)c1cn(Cc2ccccc2)c2ccccc12	MPTP block 59 | MPTP counter inactive | MPTP abs DR 18 | MPTP cs DR inactive
Cc1ccc(-c2cc(-c3ccc(C)cc3)[n+](-c3ccccc3)c(-c3ccc(C)cc3)c2)cc1	MPTP block 95, OX1R antag-1 91, CHO parental Ca 71 (no result: GPR7 antagonist) | MPTP counter 101
O=C(Nc1ccc(Cl)cc1)OC1CN2CCC1CC2 (stereo not given)	MPTP block 78 | MPTP counter 93
Cc1cc2c(C(C)C)c(O)c(O)c(C=O)c2c(O)c1-c1c(C)cc2c(C(C)C)c(O)c(O)c(C=O)c2c1O	MPTP block 85 (no result: OX1R antag-1, OX1R antag-2, CHO parental Ca) | MPTP counter inactive
Ic1ccccc1CN[C@@H]1C2CCN(CC2)[C@@H]1C(c1ccccc1)c1ccccc1	MPTP block 87 (no result: GPR7 antagonist) | MPTP counter inactive
Oc1cc(Cl)c(Cl)c(Cl)c1Cl	MPTP block 79 (no result: OX1R antag-1, GPR7 antagonist, OX1R antag-2, CHO parental Ca) | MPTP counter 99
CCC(C)n1c(O)c(C=NCC2CCCO2)c(=O)[nH]c1=S (stereo not given)	none
CCC(=NCCO)c1c(O)n(C2CCCCC2)c(=O)[nH]c1=O	none
O=C(c1n[nH]c(=O)c2ccccc12)N1CCC2(CC1)OCCO2	none
C/C(O)=C(\C#N)C(=O)Nc1cc(Br)ccc1Br	none (no result: GPR7 antagonist)
Oc1cc(Cl)c(Cl)c(Cl)c1	MPTP block 95 (no result: OX1R antag-1, GPR7 antagonist, OX1R antag-2, CHO parental Ca) | MPTP counter 87
C=Cn1c(P(=S)(N2CCOCC2)N2CCOCC2)cc2c1CCCC2	none
COc1ccc2c(c1)[C@@]13CCC=C[C@H]1[C@@H](C2)NCC3	MPTP block 55 (no result: GPR7 antagonist) | MPTP counter inactive | MPTP abs DR inactive | MPTP cs DR inactive
CSc1ccc(CN2CCN(c3ccccc3C)CC2)cc1	none
